Measured values from different studies.
Converted amounts (≈) assume the structure as drawn.

SMILES | target or system | assay | system | setting | endpoint | result
COC(=O)COc1ccc(NC(=O)C2(c3ccccc3)CC2)cc1 | U-937 | cell growth or viability, ATP luminescence | – | 72 h | GI50 | 4.2 µM
Clc1ccccc1C(c1ccccc1)(c1ccccc1)n1ccnc1 | Fusarium solani | microbial growth, disc diffusion | – | 20000 µg/mL | inhibition zone | 23 mm
C[C@@H]1[C@H](O)[C@@H](C)/C=C/C=C/C=C/C=C/C=C/C=C/C=C/[C@H](O[C@@H]2O[C@H](C)[C@@H](O)[C@H](N)[C@@H]2O)C[C@@H]2O[C@](O)(C[C@@H](O)C[C@@H](O)[C@H](O)CC[C@@H](O)C[C@@H](O)CC(=O)O[C@H]1C)C[C@H](O)[C@H]2C(=O)O | Pichia kudriavzevii | microbial growth | ATCC6258 | – | IC50 | 0.56 µM
Cc1cc(=O)oc2ccc(-c3cc(-c4ccc(Br)cc4)nc(N)n3)c(O)c12 | KB | cell growth or viability, MTT | – | 8 µg/mL, 72 h | inhibition | 2%
COC(=O)COc1cccc(NC(=O)C2(c3ccccc3)CC2)c1 | U-937 | cell growth or viability, ATP luminescence | – | 72 h | GI50 | 5.6 µM
CCCCCCCCN1CCN(CC(O)(Cn2cncn2)c2ccc(F)cc2F)CC1 (stereo not drawn) | Pichia kudriavzevii | microbial growth, broth dilution | ATCC6258 | 48 h | MIC | 7.8 µg/mL (≈ 17.9 µM)
Cc1cc(=O)oc2ccc(-c3cc(-c4cccc([N+](=O)[O-])c4)nc(N)n3)c(O)c12 | KB | cell growth or viability, MTT | – | 2 µg/mL, 72 h | inhibition | 12%
COC(=O)COc1cccc(NC(=O)C2(c3ccc(OC)cc3)CC2)c1 | U-937 | cell growth or viability, ATP luminescence | – | 72 h | GI50 | 3.6 µM
C[C@@H](c1ncncc1F)[C@](O)(Cn1cncn1)c1ccc(F)cc1F | Acanthamoeba quina | parasite growth, resazurin | – | 7 days | IC50 | 24.1 µM
COC(=O)COc1cccc(NC(=O)C2(c3ccc(Cl)cc3)CC2)c1 | U-937 | cell growth or viability, ATP luminescence | – | 72 h | GI50 | 2.1 µM
CCCCCCCCCCCCCCN1CCN(CC(O)(Cn2cncn2)c2ccc(F)cc2F)CC1 (stereo not drawn) | Pichia kudriavzevii | microbial growth, broth dilution | ATCC6258 | 48 h | MIC | 0.975 µg/mL (≈ 1.88 µM)
Cc1cc(=O)oc2ccc(-c3cc(-c4ccc(Cl)cc4)nc(N)n3)c(O)c12 | KB | cell growth or viability, MTT | – | 8 µg/mL, 72 h | inhibition | 39%
